This is one part of a sample in which hits are shown more often than they occur.
INS promoter act: activators of insulin promoter-driven GFP, primary screen, imaging, TRM-6 cells, eGFP reporter, cell count. plate-scaled: unstimulated 0, stimulated control 100. activation, % at 2 µM. hit rate 0.81% among 130,000;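 active = activation at 2 µM above a set limit, confirmed on inspection of the cell images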;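 note: share of cells whose green reporter signal exceeds an intensity cutoff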
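Test system: human fetal islet-derived TRM-6 cells with tamoxifen-inducible insulin promoter–eGFP reporter; schedule: overnight tamoxifen, then two-day compound incubation at 37 °C; measured by: high-content imaging of fixed cells with Hoechst nuclear stain; evaluation: percent cells above green-intensity threshold, converted to percent activation versus plate controls; control set: stimulated and unstimulated wells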
Numbers without * were called inactive.

SMILES | INS promoter act
COc1ccc(/C=C2\SC(=NCc3ccccc3)N(Cc3ccccc3)C2=O)cc1OC | 9
CN1CCc2ccccc2CC1=O | 0
Cc1ccc(NC(=O)C(Cc2ccccc2)N2C(=O)C3C4CCC(C4)C3C2=O)cc1Cl (configuration not stated) | -8
CC(C)(C)c1ccc(S(=O)(=O)N2CCN(c3ncccn3)CC2)cc1 | 267*
N#Cc1cccc(NCC(=O)Nc2ccc3c(c2)OCCO3)c1 | -8
CN1/C(=C\C(=O)C(F)F)C(C)(C)c2ccccc21 | 5
Cc1cccc(N2CCN(C(=O)CN3C(=O)C4CC=CCC4C3=O)CC2)c1C (configuration not stated) | 0
CCC(C)(C(=O)NC1CCCC1)N(C)C(=O)Cc1c[nH]c2ccccc12 (configuration not stated) | 0
COc1ccc(CNC(=O)C/C(C)=N/NC(=O)COc2ccc(C)cc2Br)cc1 | 3
COc1ccc(C(=O)Oc2cccc(/C=N/NC(N)=S)c2)cc1 | -10
O=C(NCN1C(=O)C2C3C=CC(C3)C2C1=O)Nc1nccs1 (configuration not stated) | -9
c1ccc(Nc2nc(-c3cccnc3)cs2)nc1 | 0
CCCC(C)C(=O)NCc1ccc2c(c1)OCO2 (configuration not stated) | 3
Cc1noc(C)c1CSc1nnc(C)c(=O)[nH]1 | -78
Cc1ccnc(NC(=O)C2CCN(S(=O)(=O)c3cccc4nsnc34)CC2)c1 | 125*
CCOc1cc(NC(=S)NCCc2ccccc2)c(OCC)cc1NC(C)=O | 0
CCCC12CN3CC(C)(CN(C1)C3c1ccco1)C2=O (configuration not stated) | 6
COC(=O)c1sc(NC(=O)C2CCCO2)c(C(=O)OC)c1C (configuration not stated) | 428*
S=C(Nc1ccccc1)N1CCCCCCC1 | 7
Cc1cc(=S)c2cccc(C)c2[nH]1 | -7
c1ccc2[nH]c(CN3CCOCC3)nc2c1 | -3
CCN1CCN(c2nc3ccccc3nc2C(C#N)C(=O)OC2CCCCC2)CC1 (configuration not stated) | -8
O=C(Nc1cccc(-c2cnc3ccccc3n2)c1)c1cccc(NC(=O)c2ccco2)c1 | 7
CCc1ccc(/C=C/C(=O)c2cc(Br)ccc(=O)c2O)cc1 | 3
O=C(NCc1cccnc1)C1c2ccccc2C(=O)N1C1CCCCCCC1 (configuration not stated) | 156*
SMILES | INS promoter act
Cc1ccc(S(=O)(=O)NC(=O)c2ccc(-c3ccc(-c4ccccc4)cc3)o2)c(C)c1 | -67
COc1ccc(NC(=O)CC2SC(=N)N(c3ccccc3)C2=O)c(OC)c1 (configuration not stated) | 118
CC(C)C[C@H](NC(=O)OC(C)(C)C)C(=O)N1CCC(C(=O)N[C@@H](Cc2ccccc2)C(=O)O)CC1 | -40
COCCCn1c(-c2ccsc2)nc2c1c(=O)[nH]c(=O)n2Cc1ccccc1 | -8
CC1(C)Cc2nc(N)c(C(=O)NCCO)cc2CO1 | 0
Cc1cc(C)nc(NC(=O)CSc2nc3ccccc3s2)n1 | -4
Cc1sc2nc(COC(=O)c3cccc(S(=O)(=O)N(C)c4ccccc4)c3)[nH]c(=O)c2c1C | 165
Cc1ccsc1-c1nc(CN(C)C(C2CC2)C2CC2)c(C)o1 | 7
COc1ccc(Cl)c(N2CCN(CCCNC(=O)Nc3ccc(C)cc3)CC2)c1 | -9
CC1CC(C)CN(C(=O)c2cc3cc(Br)cc(Br)c3o2)C1 (configuration not stated) | 8
CN(C)S(=O)(=O)c1cccc(NC(=O)Cc2ccc(Cl)cc2)c1 | 9
O=C(NCC1COc2ccccc2O1)c1cc2ccccc2o1 (configuration not stated) | 0
Cc1nc2ccc(S(=O)(=O)NCC(=O)N3CCCC(C)C3)cc2s1 (configuration not stated) | -73
COc1ccc(N2C(=O)CSC2c2ccccc2[N+](=O)[O-])cc1 (configuration not stated) | 0
Cc1ccc(NC(=O)COC(=O)CCC(=O)c2cccs2)cc1 | 8
O=C(O)C1=C(OCc2ccccc2)C(=O)NCC1 | 6
Cc1ccccc1NC1(C#N)C(=O)Nc2ccccc21 (configuration not stated) | -9
CCNC(=O)c1ccc(N(C)S(=O)(=O)c2cccs2)cc1 | 0
Cn1c(N=NC(=O)c2ccccc2)c(O)c2ccccc21 | -4
CC(=O)Nc1nc(C)nc(C)c1C(C)=O | 129*
O=C(Nc1cccc2ccccc12)N1CCN(c2ncccn2)CC1 | -2
CC(C)Cc1ccc(C(C)NC(=O)c2ccc(=O)[nH]c2)cc1 (configuration not stated) | 350*
O=C(Cc1c(F)cccc1Cl)N1CCCC1 | 557*
Cc1nn2c(-c3cccc(NC(=O)c4ccco4)c3)nnc2c2ccccc12 | 263
O=C(Nc1nnc(-c2ccccc2Cl)o1)c1ccc(S(=O)(=O)N2CCCCCC2)cc1 | 400*
SMILES | INS promoter act
Cc1ccccc1NC(=O)CCC(=O)OCC(=O)c1ccc(-c2ccccc2)cc1 | 9
CCOCCCNCC(=O)N1CCN(S(=O)(=O)c2ccc(C)cc2)CC1 | 337
CC(=O)c1cccc(NC(=O)N2CCCC2C(=O)NCc2ccc3c(c2)OCO3)c1 (configuration not stated) | 8
CC(=O)C1=C(O)C(=O)N(CCCn2ccnc2)C1c1ccc(Br)cc1 (configuration not stated) | 347*
O=C(NCc1ccco1)C1CN(S(=O)(=O)c2ccccc2)CCN1S(=O)(=O)c1ccccc1 (configuration not stated) | 0
CCN(CC)C(=S)SCC(=O)c1ccc(Br)cc1 | 381*
O=C1N/C(=C/c2ccc(N3CCOCC3)cc2)C(=O)N1Cc1ccc(F)cc1 | -8
Nc1ccc(C#Cc2ccccc2)cc1 | 207*
Cc1c(NC2=CC(=O)CCC2)c(=O)n(-c2ccccc2)n1C | -5
CC(C)N(C(=O)c1ccccc1-c1ccccc1)C(C)C | -3
CS(=O)(=O)N(Cc1nnc(-c2cccs2)o1)c1ccc(Cl)cc1F | 7
COCCn1nnnc1SCC(=O)c1ccccc1 | -6
O=C1/C(=C/c2ccc(N3CCCC3)cc2)NC(=S)N1C1CC1 | 186*
O=C(NCCCn1ccnc1)C(=O)NCC1OCCN1S(=O)(=O)c1ccc(Br)cc1 (configuration not stated) | 0
O=C(COC(=O)c1cccc(Br)c1)NCCc1ccc(F)cc1 | -4
COC(=O)CN(c1ccc(OCc2ccccc2)cc1)S(C)(=O)=O | 7
COCCn1c(SCc2ccccc2F)nc2ccccc2c1=O | -9
O=C(CNCCCO)Nc1cc(C(F)(F)F)cc(NC(=O)CNCCCO)c1Cl | 3
Cc1nnc(NC(=O)c2cccc(S(=O)(=O)N3CCOCC3)c2)s1 | -6
Clc1cccc(CSC2=NCCCN2)c1 | 318
Cc1noc(C)c1CSc1ccc2ccccc2n1 | 105*
O=C(c1ccncc1)N1CCN(C(=O)c2cccs2)CC1 | 5
FC(F)(F)c1cc(-c2ccccc2)nc(N2CCOCC2)n1 | -3
CCCNC(=O)CN(CCc1ccccc1)S(C)(=O)=O | 93*
Cc1cccc(-n2ncc3c(N4CCOCC4)ncnc32)c1 | 2
O=C(Nc1ccccc1)C(O)C(O)C(=O)Nc1ccccc1 (configuration not stated) | -5
Cc1ccccc1OCC(=O)Nc1cccc2nsnc12 | -43

Screens as filed in PubChem.
